Series [1] can be described thus: Oral bioavailability in Wistar rat at 1 to 9 mg/kg. In kind it is ADME, organism-based. Particulars: in vivo, dose 1-9 mg/kg. In outline:
(§1)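 Oral doses of 1, 3 and 9 mg/kg alongside iv and ip dosing, in 0.9 % saline, n = 3 per dose. Terminal plasma under isoflurane at six time points, UHPLC–MS/MS quantification. Bioavailability from non-compartmental AUCs, with the methods giving F = (AUCpo/AUCip) × (Doseip/Dosepo).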

Series [2] deals with Cholinesterase (Equus caballus, UniProt P81908). Put plainly: Inhibition of equine serum BuChE using Acetyl and butyrylthiocholine iodide as substrate preincubated for 5 mins followed by substrate addition and measured every min for 10 mins by Ellman's method.
Series [3] can be described thus: Mutagenicity in Salmonella typhimurium TA100 by Ames test. In kind it is toxicity. Conditions: salmonella enterica subsp. enterica serovar typhimurium. In a few lines:
(§2)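 Semi-quantitative spot test with S. typhimurium TA97a, TA98, TA100 and TA102, with and without S9 mix.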
Background: The Ames test detects mutagens through reverse mutation in bacteria.

The nature of series [4]: Mutagenicity in Salmonella typhimurium TA97a by Ames test. Conditions: salmonella enterica subsp. enterica serovar typhimurium. In kind it is toxicity. In outline: as §2
Series [5] is described as follows: Thermodynamic solubility of compound by classical shake-flask method. In kind it is physicochemical. Particulars: read-out: Therm_solubility. In a few lines:
(§3)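 Shake-flask thermodynamic solubility (OECD 105, miniaturized). 1 mg of solid added to 4 mL of water or potassium phosphate buffer at pH 7.4 or 12 (n = 3), sonicated and shaken horizontally at room temperature for 48 h. After centrifugation, supernatant was mixed 1:1 with acetonitrile/DMSO and quantified by UV at 326 nm against a four-point calibration curve.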

The nature of series [6]: Mutagenicity in Salmonella typhimurium TA102 by Ames test. The format is toxicity. Conditions: salmonella enterica subsp. enterica serovar typhimurium. In a few lines: as §2
Series [7] addresses T1, 5-hydroxytryptamine receptor 4 (Homo sapiens, UniProt Q13639). Put plainly: Partial agonist activity at human recombinant 5HT4 receptor expressed in […] cells assessed as cAMP accumulation in presence of serotonin by HTRF analysis. The format is functional, cell-based. In outline:
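COS-7 cells grown in DMEM with 10 % dialyzed FCS and transiently transfected with HA-tagged h5-HT4R, then plated at 16,000 cells/well. At 24 h, cells were exposed for 10 min at 37 °C to 5-HT4 ligands in HEPES-buffered saline containing 0.1 % BSA and 0.1 mM RO-20-1724. Cells were lysed with 0.1 % Triton X-100 and cAMP measured by HTRF.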
A general note: Changes in cAMP serve as a functional read-out for many G protein-coupled receptors.

Series [8] is described as follows: Intrinsic solubility of the compound at pH 12 by classical shake-flask method. The format is physicochemical. Particulars: buffer. In a few lines:
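Shake-flask method: 1 mg compound in 4 mL pH 12 phosphate buffer with KCl, n = 3. Sonicated, shaken at room temperature for 48 h, centrifuged. Supernatant mixed 1:1 with acetonitrile/DMSO (99:1) and quantified by UV at 326 nm against a four-point calibration curve.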

The nature of series [9]: AUC in C57BL6 mouse at 3 mg/kg, ip. In kind it is ADME, organism-based. Conditions: in vivo. In a few lines:
(§4)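 Single ip dose in 0.9 % saline (10 mL/kg mouse, 2 mL/kg rat), n = 3 per dose. CSF from cisterna magna and cardiac-puncture blood taken under isoflurane at six time points. Protein precipitation, then UHPLC–MS/MS (LLOQ 1 ng/mL). AUC0–∞ by linear trapezoidal non-compartmental analysis.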

Series [10] addresses T1, 5-hydroxytryptamine receptor 4. Put plainly: Partial agonist activity at human recombinant 5HT4 receptor at 1 x 10^-8M incubated for 60 mins. The format is functional.
Series [11] deals with T2, P-glycoprotein (ABCB1) (Homo sapiens, UniProt P08183). Put plainly: Inhibition of P-glycoprotein mediated Rhodamine-123 efflux in human NCI/ADR-RES cells assessed as increase in intracellular fluorescence at 10 uM incubated for 24 hrs relative to control. In kind it is cell-based. Conditions: probe Rhodamine-123. In a few lines: (§5)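 NCI/ADR-RES cells in RPMI with 10 % FCS, seeded 24 h before the assay. […] Washed three times, lysed in Tris/SDS, fluorescence read (ex 507/em 528 nm). Cyclosporin A as positive control.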

Series [12] in a line: Mutagenicity in Salmonella typhimurium TA98 by Ames test. The format is toxicity. Conditions: salmonella enterica subsp. enterica serovar typhimurium. In a few lines: as §2
Series [13] can be described thus: Oral bioavailability in C57BL6 mouse at 1 to 9 mg/kg. The format is ADME, organism-based. Particulars: in vivo, dose 1-9 mg/kg. In a few lines:
as §1

Series [14] can be described thus: AUC in Wistar rat at 3 mg/kg, ip. Conditions: in vivo. The format is ADME, organism-based. In a few lines: as §4
For series [15], the target named is T2, P-glycoprotein (ABCB1). Put plainly: Inhibition of P-glycoprotein mediated Rhodamine-123 efflux in human NCI/ADR-RES cells assessed as increase in intracellular fluorescence at 1 uM incubated for 24 hrs relative to control. In kind it is cell-based. Particulars: probe Rhodamine-123. In outline: as §5
Series [16] in a line: Thermodynamic solubility of compound at pH 7.4 by classical shake-flask method. In kind it is physicochemical. Particulars: buffer, read-out: Therm_solubility. In a few lines:
as §3

Series [17] can be described thus: Cytotoxicity against human MRC5 cells assessed as growth inhibition at 1 uM incubated for 72 hrs by MTS assay relative to control. Conditions: read-out: Activity. The format is toxicity, cell-based. In a few lines:
(§6)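 MRC5-SV2 cells in D-MEM with 10 % FCS, treated 24 h after plating with compound from DMSO stock (DMSO 1 % final). After 72 h, MTS added for 3 h at 37 °C and absorbance read at 490 nm. Growth inhibition = (1 − OD treated/OD control) × 100, triplicate experiments.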
On the technique in general: Formazan colour is commonly taken as a measure of viable cells.

A short description of series [18]: Cytotoxicity against human MRC5 cells assessed as growth inhibition at 10 uM incubated for 72 hrs by MTS assay relative to control. The format is toxicity, cell-based. Particulars: read-out: Activity. In outline: as §6

Converted amounts (≈) assume the structure as drawn.

Usually bioavailability stands for dose-corrected exposure relative to a reference, in per cent. Low readings indicate little systemic uptake, high ones much systemic uptake. Broadly, the IC50 is the midpoint of a concentration-inhibition curve. A low value points to greater potency in that assay. What is called EC50 is the concentration that produces a half-maximal response. The term AUC denotes concentration integrated over time. What is called Ki is a dissociation constant, usually derived from enzyme kinetics or from competition with a known ligand.

T1 sequence (Q13639 whole entry): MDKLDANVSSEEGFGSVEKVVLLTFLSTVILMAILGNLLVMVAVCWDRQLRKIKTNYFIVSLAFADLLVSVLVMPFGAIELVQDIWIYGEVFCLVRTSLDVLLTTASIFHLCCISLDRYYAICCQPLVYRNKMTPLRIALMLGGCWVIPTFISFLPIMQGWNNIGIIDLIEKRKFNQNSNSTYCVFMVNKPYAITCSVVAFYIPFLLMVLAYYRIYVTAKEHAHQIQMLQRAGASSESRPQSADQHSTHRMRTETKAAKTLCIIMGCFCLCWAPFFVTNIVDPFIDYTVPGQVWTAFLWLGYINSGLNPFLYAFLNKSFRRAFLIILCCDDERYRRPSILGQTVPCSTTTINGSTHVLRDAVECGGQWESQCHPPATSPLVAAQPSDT
T2 sequence (P08183 whole entry): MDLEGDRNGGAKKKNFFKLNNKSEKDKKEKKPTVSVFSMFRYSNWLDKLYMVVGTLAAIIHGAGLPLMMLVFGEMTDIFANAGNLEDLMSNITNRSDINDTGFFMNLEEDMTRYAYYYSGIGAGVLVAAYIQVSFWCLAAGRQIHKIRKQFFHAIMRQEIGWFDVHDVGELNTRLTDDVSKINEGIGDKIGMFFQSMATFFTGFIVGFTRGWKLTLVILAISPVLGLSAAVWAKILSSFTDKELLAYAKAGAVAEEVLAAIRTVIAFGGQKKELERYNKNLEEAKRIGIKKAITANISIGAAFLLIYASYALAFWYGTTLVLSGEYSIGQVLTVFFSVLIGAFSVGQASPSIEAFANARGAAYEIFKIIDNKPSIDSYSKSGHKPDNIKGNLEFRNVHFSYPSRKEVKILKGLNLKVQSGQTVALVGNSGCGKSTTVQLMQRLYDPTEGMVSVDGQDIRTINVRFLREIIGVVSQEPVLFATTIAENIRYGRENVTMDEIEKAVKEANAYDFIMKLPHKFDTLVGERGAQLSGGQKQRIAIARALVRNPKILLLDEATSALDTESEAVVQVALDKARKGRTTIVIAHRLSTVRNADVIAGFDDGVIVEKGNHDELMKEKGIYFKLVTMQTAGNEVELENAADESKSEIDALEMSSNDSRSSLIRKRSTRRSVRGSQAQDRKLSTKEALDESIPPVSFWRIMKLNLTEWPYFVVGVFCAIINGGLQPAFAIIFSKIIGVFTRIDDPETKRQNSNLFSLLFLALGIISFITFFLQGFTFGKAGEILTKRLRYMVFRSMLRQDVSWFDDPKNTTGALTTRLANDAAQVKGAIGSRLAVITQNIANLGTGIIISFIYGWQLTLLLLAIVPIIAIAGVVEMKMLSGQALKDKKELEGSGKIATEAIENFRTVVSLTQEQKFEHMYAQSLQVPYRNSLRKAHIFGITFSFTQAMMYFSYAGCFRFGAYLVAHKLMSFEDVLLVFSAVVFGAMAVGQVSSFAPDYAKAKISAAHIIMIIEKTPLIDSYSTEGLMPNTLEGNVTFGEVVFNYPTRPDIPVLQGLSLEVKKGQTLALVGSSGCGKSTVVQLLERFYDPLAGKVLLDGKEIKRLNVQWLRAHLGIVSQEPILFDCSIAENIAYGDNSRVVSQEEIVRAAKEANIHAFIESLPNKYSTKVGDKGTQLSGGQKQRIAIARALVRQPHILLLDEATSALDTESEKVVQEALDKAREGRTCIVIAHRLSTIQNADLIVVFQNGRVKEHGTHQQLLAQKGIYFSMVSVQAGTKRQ
Chain of Cholinesterase (P81908 whole entry): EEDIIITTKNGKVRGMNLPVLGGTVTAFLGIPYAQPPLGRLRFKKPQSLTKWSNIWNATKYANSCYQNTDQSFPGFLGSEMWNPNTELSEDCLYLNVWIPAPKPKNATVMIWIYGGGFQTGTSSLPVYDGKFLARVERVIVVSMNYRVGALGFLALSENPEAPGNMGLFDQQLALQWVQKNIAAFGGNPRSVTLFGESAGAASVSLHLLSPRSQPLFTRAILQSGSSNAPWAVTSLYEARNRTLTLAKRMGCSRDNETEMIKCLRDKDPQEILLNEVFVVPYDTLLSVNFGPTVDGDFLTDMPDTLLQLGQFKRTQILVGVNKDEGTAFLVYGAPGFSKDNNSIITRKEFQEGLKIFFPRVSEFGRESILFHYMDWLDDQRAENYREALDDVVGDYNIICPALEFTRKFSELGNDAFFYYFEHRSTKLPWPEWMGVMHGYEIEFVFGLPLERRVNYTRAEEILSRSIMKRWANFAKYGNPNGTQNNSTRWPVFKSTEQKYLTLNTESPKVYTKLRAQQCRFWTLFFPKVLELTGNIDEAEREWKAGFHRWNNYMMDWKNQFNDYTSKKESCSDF

Take `COc1cc(N)c(F)cc1C(=O)CCC1CCN(CC2CCCCC2)CC1`: the results for the bioavailability in series [1] and in series [13] were 3.6% and 12.4%, respectively. This molecule also displayed an IC50 in [2] of 6200 nM. Also, the Activity entry in [3], in [4], in [6] and in [12] was “Non-toxic” in each case. The solubility thermodynamic is 444 µM (≈ 167 µg/mL) in series [5], 2 µM (≈ 0.753 µg/mL) in series [8] and 104 µM (≈ 39.2 µg/mL) in series [16]. The EC50 in series [7] stood at 1.3 nM. The results for the AUC in [9] and in series [14] were 7.66 ng·h/mL and 9.26 ng·h/mL, respectively. Also, in series [10], the Ki turned out to be 9.6 nM. Besides, the inhibition at 24 h, 10 µM in [11] worked out at 111%. Moreover, the inhibition at 24 h, 1 µM in series [15] is 125%. Moreover, the inhibition at 72 h, 1 µM in series [17] stood at 0%. In series [18], the inhibition at 72 h, 10 µM came out at 0%.
